Data: ChEMBL document CHEMBL5303300, “EUbOPEN Chemogenomics Library - Multiplex” (2023)
Where “and” joins values, the source holds several entries; their conditions need not be identical. Identical values can stand only once.

Assays:
Format in all cases: toxicity, cell-based
[1] = system: Fibroblast; test: Multiplex assay against human fibroblast; conditions: number of replicates 2
How it was run: (§1)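 With compound added, live cells were imaged on a CQ1 microscope at 37°C and 5% CO2; staining with Hoechst33342, BioTracker Green Microtubule Cytoskeleton Dye, MitoTracker Red and Annexin V Alexa Fluor 680 had been done at seeding. The CellPathfinder machine-learning gating scheme split cells into Hoechst high-intensity objects or normal cells, normal cells into healthy, pyknosed or fragmented nuclei, and pyknosed cells into mitotic or apoptotic. The tubulin, mitochondrial-mass and membrane-permeability phenotypes are per cents of healthy-nucleus cells.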

[2] = system: HEK-293T; test: Multiplex assay against HEK293T; conditions: human, number of replicates 2; how it was run: as §1
[3] = system: U2OS; test: Multiplex assay against U2OS; conditions: human, number of replicates 2; how it was run: as §1
[4] = 12 h, 1 µM, compound concentration 1 uM
[5] = 12 h, 10 µM, compound concentration 10 uM
[6] = 24 h, 1 µM, compound concentration 1 uM
[7] = 24 h, 10 µM, compound concentration 10 uM
[8] = 48 h, 1 µM, compound concentration 1 uM
[9] = 48 h, 10 µM, compound concentration 10 uM

Fc1cccc(-n2cnc3c(NCc4nc5ccc(F)c(F)c5[nH]4)nc(N4CCOCC4)nc32)c1
Population Apoptotic (%) [1, 4]: 46% and 50% | Population Fragmented Nuclei (%) [1, 4]: 8% and 5% | Population Healthy Nuclei (%) [1, 4]: 78% and 65% | Population Hoechst High Intensity Objects (%) [1, 4]: 0% | Population Membrane Permeable-Phenotype (%) [1, 4]: 5% and 4% | Population Mitochondria Different-Phenotype (%) [1, 4]: 0% | Population Mitotic Cells (%) [1, 4]: 53% and 49% | Population Normal (%) [1, 4]: 99% and 100% | Population Pyknosed Nuclei (%) [1, 4]: 12% and 28% | Population Tubulin-Different-Phenotype (%) [1, 4]: 21% and 15% | Total Cell Count [1, 4]: 211 and 198 | Population Apoptotic (%) [1, 5]: 55% and 40% | Population Fragmented Nuclei (%) [1, 5]: 6% and 10% | Population Healthy Nuclei (%) [1, 5]: 63% and 68% | Population Hoechst High Intensity Objects (%) [1, 5]: 0% | Population Membrane Permeable-Phenotype (%) [1, 5]: 6% and 8% | Population Mitochondria Different-Phenotype (%) [1, 5]: 21% and 11% | Population Mitotic Cells (%) [1, 5]: 44% and 60% | Population Normal (%) [1, 5]: 99% and 100% | Population Pyknosed Nuclei (%) [1, 5]: 29% and 21% | Population Tubulin-Different-Phenotype (%) [1, 5]: 72% and 75% | Total Cell Count [1, 5]: 152 and 213 | Population Apoptotic (%) [1, 6]: 85% and 72% | Population Fragmented Nuclei (%) [1, 6]: 12% and 10% | Population Healthy Nuclei (%) [1, 6]: 44% and 66% | Population Hoechst High Intensity Objects (%) [1, 6]: 0% | Population Membrane Permeable-Phenotype (%) [1, 6]: 13% and 5% | Population Mitochondria Different-Phenotype (%) [1, 6]: 0% | Population Mitotic Cells (%) [1, 6]: 14% and 27% | Population Normal (%) [1, 6]: 100% and 99% | Population Pyknosed Nuclei (%) [1, 6]: 42% and 22% | Population Tubulin-Different-Phenotype (%) [1, 6]: 25% and 36% | Total Cell Count [1, 6]: 197 and 196 | Population Apoptotic (%) [1, 7]: 44% and 42% | Population Hoechst High Intensity Objects (%) [1, 7]: 0% | Population Mitochondria Different-Phenotype (%) [1, 7]: 57% and 31% | Population Mitotic Cells (%) [1, 7]: 55% and 57% | Population Normal (%) [1, 7]: 100% and 99% | Population Pyknosed Nuclei (%) [1, 7]: 27% and 17% | Population Tubulin-Different-Phenotype (%) [1, 7]: 100% and 74% | Population Apoptotic (%) [1, 8]: 85% and 90% | Population Fragmented Nuclei (%) [1, 8]: 12% and 10% | Population Healthy Nuclei (%) [1, 8]: 21% and 20% | Population Hoechst High Intensity Objects (%) [1, 8]: 2% and 0% | Population Membrane Permeable-Phenotype (%) [1, 8]: 13% and 17% | Population Mitochondria Different-Phenotype (%) [1, 8]: 2% | Population Mitotic Cells (%) [1, 8]: 14% and 9% | Population Normal (%) [1, 8]: 97% and 99% | Population Pyknosed Nuclei (%) [1, 8]: 66% and 68% | Population Tubulin-Different-Phenotype (%) [1, 8]: 47% and 28% | Total Cell Count [1, 8]: 172 and 174 | Population Apoptotic (%) [1, 9]: 77% and 73% | Population Fragmented Nuclei (%) [1, 9]: 11% and 14% | Population Healthy Nuclei (%) [1, 9]: 60% and 65% | Population Hoechst High Intensity Objects (%) [1, 9]: 0% | Population Membrane Permeable-Phenotype (%) [1, 9]: 1% and 2% | Population Mitochondria Different-Phenotype (%) [1, 9]: 27% and 23% | Population Mitotic Cells (%) [1, 9]: 22% and 26% | Population Normal (%) [1, 9]: 100% | Population Pyknosed Nuclei (%) [1, 9]: 28% and 19% | Population Tubulin-Different-Phenotype (%) [1, 9]: 72% and 75% | Total Cell Count [1, 9]: 140 and 207 | Population Apoptotic (%) [2, 4]: 54% and 71% | Population Fragmented Nuclei (%) [2, 4]: 7% and 5% | Population Healthy Nuclei (%) [2, 4]: 81% and 64% | Population Hoechst High Intensity Objects (%) [2, 4]: 12% and 18% | Population Membrane Permeable-Phenotype (%) [2, 4]: 2% | Population Mitochondria Different-Phenotype (%) [2, 4]: 61% and 54% | Population Mitotic Cells (%) [2, 4]: 45% and 28% | Population Normal (%) [2, 4]: 87% and 81% | Population Pyknosed Nuclei (%) [2, 4]: 10% and 29% | Population Tubulin-Different-Phenotype (%) [2, 4]: 86% and 80% | Total Cell Count [2, 4]: 334 and 362 | Population Apoptotic (%) [2, 5]: 69% and 80% | Population Fragmented Nuclei (%) [2, 5]: 1% and 4% | Population Healthy Nuclei (%) [2, 5]: 80% and 73% | Population Hoechst High Intensity Objects (%) [2, 5]: 6% and 11% | Population Membrane Permeable-Phenotype (%) [2, 5]: 2% and 3% | Population Mitochondria Different-Phenotype (%) [2, 5]: 81% and 68% | Population Mitotic Cells (%) [2, 5]: 30% and 20% | Population Normal (%) [2, 5]: 93% and 88% | Population Pyknosed Nuclei (%) [2, 5]: 18% and 22% | Population Tubulin-Different-Phenotype (%) [2, 5]: 94% | Total Cell Count [2, 5]: 319 and 328 | Population Apoptotic (%) [2, 6]: 65% and 77% | Population Fragmented Nuclei (%) [2, 6]: 3% and 7% | Population Healthy Nuclei (%) [2, 6]: 83% and 57% | Population Hoechst High Intensity Objects (%) [2, 6]: 22% and 24% | Population Membrane Permeable-Phenotype (%) [2, 6]: 0% and 1% | Population Mitochondria Different-Phenotype (%) [2, 6]: 75% and 72% | Population Mitotic Cells (%) [2, 6]: 34% and 22% | Population Normal (%) [2, 6]: 77% and 75% | Population Pyknosed Nuclei (%) [2, 6]: 12% and 35% | Population Tubulin-Different-Phenotype (%) [2, 6]: 88% and 80% | Total Cell Count [2, 6]: 263 and 293 | Population Apoptotic (%) [2, 7]: 82% and 62% | Population Fragmented Nuclei (%) [2, 7]: 3% and 2% | Population Healthy Nuclei (%) [2, 7]: 85% and 88% | Population Hoechst High Intensity Objects (%) [2, 7]: 13% and 15% | Population Membrane Permeable-Phenotype (%) [2, 7]: 1% and 2% | Population Mitochondria Different-Phenotype (%) [2, 7]: 83% and 82% | Population Mitotic Cells (%) [2, 7]: 17% and 37% | Population Normal (%) [2, 7]: 86% and 84% | Population Pyknosed Nuclei (%) [2, 7]: 10% and 8% | Population Tubulin-Different-Phenotype (%) [2, 7]: 93% and 94% | Total Cell Count [2, 7]: 366 and 334 | Population Apoptotic (%) [2, 8]: 69% and 80% | Population Fragmented Nuclei (%) [2, 8]: 5% and 7% | Population Healthy Nuclei (%) [2, 8]: 82% and 60% | Population Hoechst High Intensity Objects (%) [2, 8]: 23% and 24% | Population Membrane Permeable-Phenotype (%) [2, 8]: 1% and 3% | Population Mitochondria Different-Phenotype (%) [2, 8]: 84% and 70% | Population Mitotic Cells (%) [2, 8]: 30% and 19% | Population Normal (%) [2, 8]: 76% and 75% | Population Pyknosed Nuclei (%) [2, 8]: 11% and 32% | Population Tubulin-Different-Phenotype (%) [2, 8]: 88% and 73% | Total Cell Count [2, 8]: 251 and 297 | Population Apoptotic (%) [2, 9]: 89% and 85% | Population Fragmented Nuclei (%) [2, 9]: 4% and 5% | Population Healthy Nuclei (%) [2, 9]: 85% and 83% | Population Hoechst High Intensity Objects (%) [2, 9]: 13% and 16% | Population Membrane Permeable-Phenotype (%) [2, 9]: 1% and 0% | Population Mitochondria Different-Phenotype (%) [2, 9]: 92% | Population Mitotic Cells (%) [2, 9]: 10% and 14% | Population Normal (%) [2, 9]: 86% and 83% | Population Pyknosed Nuclei (%) [2, 9]: 10% | Population Tubulin-Different-Phenotype (%) [2, 9]: 96% and 94% | Total Cell Count [2, 9]: 333 and 303 | Population Fragmented Nuclei (%) [3, 4]: 13% | Population Healthy Nuclei (%) [3, 4]: 59% and 53% | Population Hoechst High Intensity Objects (%) [3, 4]: 0% | Population Membrane Permeable-Phenotype (%) [3, 4]: 2% and 5% | Population Mitochondria Different-Phenotype (%) [3, 4]: 5% and 0% | Population Normal (%) [3, 4]: 99% and 100% | Population Pyknosed Nuclei (%) [3, 4]: 27% and 32% | Population Tubulin-Different-Phenotype (%) [3, 4]: 68% and 31% | Population Apoptotic (%) [3, 5]: 86% and 90% | Population Hoechst High Intensity Objects (%) [3, 5]: 0% | Population Membrane Permeable-Phenotype (%) [3, 5]: 33% and 45% | Population Mitochondria Different-Phenotype (%) [3, 5]: 33% and 52% | Population Mitotic Cells (%) [3, 5]: 13% and 9% | Population Normal (%) [3, 5]: 100% and 99% | Population Pyknosed Nuclei (%) [3, 5]: 41% and 57% | Population Tubulin-Different-Phenotype (%) [3, 5]: 100% and 78% | Population Apoptotic (%) [3, 6]: 63% and 97% | Population Fragmented Nuclei (%) [3, 6]: 8% and 19% | Population Healthy Nuclei (%) [3, 6]: 14% and 15% | Population Hoechst High Intensity Objects (%) [3, 6]: 5% and 3% | Population Membrane Permeable-Phenotype (%) [3, 6]: 12% and 28% | Population Mitochondria Different-Phenotype (%) [3, 6]: 12% and 23% | Population Normal (%) [3, 6]: 95% and 96% | Population Pyknosed Nuclei (%) [3, 6]: 77% and 64% | Population Tubulin-Different-Phenotype (%) [3, 6]: 37% and 73% | Population Apoptotic (%) [3, 7]: 90% and 94% | Population Hoechst High Intensity Objects (%) [3, 7]: 0% and 1% | Population Mitochondria Different-Phenotype (%) [3, 7]: 100% and 69% | Population Mitotic Cells (%) [3, 7]: 9% and 5% | Population Normal (%) [3, 7]: 100% and 98% | Population Pyknosed Nuclei (%) [3, 7]: 55% and 76% | Population Tubulin-Different-Phenotype (%) [3, 7]: 100% and 65% | Population Apoptotic (%) [3, 8]: 87% and 100% | Population Fragmented Nuclei (%) [3, 8]: 8% and 21% | Population Healthy Nuclei (%) [3, 8]: 2% and 8% | Population Hoechst High Intensity Objects (%) [3, 8]: 6% | Population Membrane Permeable-Phenotype (%) [3, 8]: 100% and 42% | Population Mitotic Cells (%) [3, 8]: 12% and 0% | Population Normal (%) [3, 8]: 93% | Population Pyknosed Nuclei (%) [3, 8]: 89% and 70% | Population Tubulin-Different-Phenotype (%) [3, 8]: 100% and 94% | Population Apoptotic (%) [3, 9]: 100% and 99% | Population Healthy Nuclei (%) [3, 9]: 4% and 10% | Population Hoechst High Intensity Objects (%) [3, 9]: 0% | Population Membrane Permeable-Phenotype (%) [3, 9]: 100% and 60% | Population Mitochondria Different-Phenotype (%) [3, 9]: 50% and 93% | Population Mitotic Cells (%) [3, 9]: 0% | Population Normal (%) [3, 9]: 100% | Population Pyknosed Nuclei (%) [3, 9]: 46% and 81% | Population Tubulin-Different-Phenotype (%) [3, 9]: 100% and 73%
